Measured values from different studies.
PKN1: Serine/threonine-protein kinase N1 (PKN1, Homo sapiens, UniProt Q16512)
NUAK2: NUAK family SNF1-like kinase 2 (NUAK2, Homo sapiens, UniProt Q9H093)
CTSV: Cathepsin L2 (CTSV, Homo sapiens, UniProt O60911)

CC(=O)c1c(O)c(C)c(O)c(Cc2c(O)c3c(c(C(=O)/C=C/c4ccccc4)c2O)OC(C)(C)C=C3)c1O
activity vs control (PKN1; enzyme activity, inhibitor; 1 µM): 84%

Cc1nn(C)cc1-c1nc2c(N3CCN(Cc4ccc(Cl)cc4)CC3)c(Cl)cnc2[nH]1
remaining binding (NUAK2; binding, competition with immobilised ligand; 1 µM): 32%

COc1ccc2c(c[n+](C)c3c4cc5c(cc4ccc23)OCO5)c1OC
activity vs control (PKN1; enzyme activity, inhibitor; 1 µM): 86%

CN(C)C(=O)COC(=O)Cc1ccc(OC(=O)c2ccc(NC(=N)N)cc2)cc1
inhibition (Matrix metalloproteinase-9 (MMP9, Homo sapiens, UniProt P14780, Q279R); enzyme activity, inhibitor; 10 µM): 8%

Nc1ncc(-c2nc(N3CCOCC3)nc(N3CCOCC3)n2)c(C(F)F)n1
remaining binding (Ribosomal protein S6 kinase alpha-6, N-terminal kinase domain (RPS6KA6, Homo sapiens, UniProt Q9UK32); binding, competition with immobilised ligand; 10 µM): 48%

N=C(N)c1ccc2cc(OC(=O)c3ccc(N=C(N)N)cc3)ccc2c1
inhibition (CTSV; enzyme activity, inhibitor; 10 µM): 27%

O=c1[nH]c2ccccc2n1C1CCN(Cc2ccc(-c3nc4cc5nc[nH]c5cc4nc3-c3ccccc3)cc2)CC1
activity vs control (PKN1; enzyme activity, inhibitor; 1 µM): 77%

CC(C)C[C@H](NC(=O)[C@H]1O[C@@H]1C(=O)O)C(=O)NCCCCN=C(N)N
inhibition (CTSV; enzyme activity, inhibitor; 50 nM): 57%

COc1ncccc1-c1cnn2ccc(N3CCN(C(=O)OC(C)C)CC3)nc12
remaining binding (NUAK2; binding, competition with immobilised ligand; 1 µM): 100%
